In assay [1] the test system is Mus musculus. As to the kind of experiment: Potency index, ratio of moprhine ED50 for antinociceptive activity in sc dosed […] mouse to compound ED50 for antinociceptive activity in sc dosed CD1 mouse. The class given is functional.
In assay [2] the target is Mu-type opioid receptor (Homo sapiens) (UniProt P35372). Kind of assay: Displacement of [3H]-DAMGO from recombinant human MOR expressed in CHO cell membranes after 60 mins by liquid scintillation counting. The method, boiled down: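 Competition binding on membranes from CHO cells stably transfected with recombinant human MOR. Affinity is reported as Ki. Values are mean ± SEM of at least three independent experiments.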
Mu-type opioid receptor (Homo sapiens), sequence (P35372 whole entry): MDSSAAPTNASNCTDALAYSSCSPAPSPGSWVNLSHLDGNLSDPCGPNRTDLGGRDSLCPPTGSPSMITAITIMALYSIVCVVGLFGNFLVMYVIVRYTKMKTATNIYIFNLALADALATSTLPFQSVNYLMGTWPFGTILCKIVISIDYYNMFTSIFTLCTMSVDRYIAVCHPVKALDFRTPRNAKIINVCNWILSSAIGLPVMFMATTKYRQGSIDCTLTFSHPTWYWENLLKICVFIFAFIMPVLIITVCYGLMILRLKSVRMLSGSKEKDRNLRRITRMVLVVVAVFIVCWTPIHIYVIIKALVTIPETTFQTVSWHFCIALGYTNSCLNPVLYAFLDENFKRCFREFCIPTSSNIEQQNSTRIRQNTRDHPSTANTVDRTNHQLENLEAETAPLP
(Loss of bound radioactivity is the signal in a displacement assay; it reports binding, not function.)

Assay [3] has the same target. Kind of assay: Agonist activity at recombinant human MOR expressed in CHO cell membranes after 60 mins by [35S]GTPgammaS binding assay. In kind it is functional. The method, boiled down: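 [35S]GTPγS binding stimulated by ligand in membranes from CHO cells stably expressing human MOR. Values are mean ± SEM of at least three independent experiments.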
Background: GTPγS is a poorly hydrolysed GTP analogue; its binding reports G protein activation.

The species entered for assay [4] is Homo sapiens. As to the kind of experiment: Selectivity ratio of Ki for recombinant human DOR expressed in CHO cell membranes to Ki for recombinant human MOR expressed in CHO cell membranes. In kind it is cell-based.

The structures appear in SMILES notation.

Consider `CO[C@@]12CCC[C@@H]3Oc4c(O)ccc5c4[C@@]31CCN(C)[C@@H]2C5`, for which, in assay [1], the “Ratio ED50” value was “<=1020”. Moreover, the inhibition entry in assay [2] was “Dose-dependent effect”. In addition, the Activity result in assay [3] was “Dose-dependent effect”.
`CN1CC[C@]23c4c5ccc(O)c4O[C@H]2C(=O)CC[C@@]3(OCc2ccccc2)[C@H]1C5`: the “Ratio ED50” value in assay [1] was “<=1020”. The inhibition result in assay [2] is “Dose-dependent effect”. Further, in assay [3], the Activity result is “Dose-dependent effect”.
`CN1CC[C@]23c4c5ccc(O)c4O[C@H]2CCC[C@@]3(OCc2ccccc2)[C@H]1C5`: the Ratio Ki in assay [4] stood at 21. Further, the “Ratio ED50” value in assay [1] was “<=1020”. For the same compound, the inhibition entry in assay [2] was “Dose-dependent effect”. Further, the Activity result in assay [3] is “Dose-dependent effect”.
Regarding `CO[C@@]12CCC(=O)[C@@H]3Oc4c(O)ccc5c4[C@@]31CCN(C)[C@@H]2C5`, the “Ratio ED50” value in assay [1] was “<=1020”. In assay [2], the inhibition result was “Dose-dependent effect”. The Activity entry in assay [3] is “Dose-dependent effect”.
For `CN1CC[C@]23c4c5ccc(O)c4O[C@H]2CCC[C@@]3(O)[C@H]1C5`, the “Ratio ED50” value in assay [1] is reported as “<=1020”. Besides, the inhibition entry in assay [2] was “Dose-dependent effect”. For the same compound, in assay [3], the Activity entry was “Dose-dependent effect”.
Take `CO[C@@]12CCC[C@]3(C)Oc4c(O)ccc5c4[C@@]31CCN(C)[C@@H]2C5`: the “Ratio ED50” value in assay [1] is “<=1020”.
As to `CO[C@@]12CCC(=O)[C@]3(C)Oc4c(O)ccc5c4[C@@]31CCN(C)[C@@H]2C5`, in assay [1], the “Ratio ED50” value is listed as “<=1020”. Also, in assay [2], the inhibition entry is “Dose-dependent effect”. The Activity entry in assay [3] was “Dose-dependent effect”.

For the origin of these results see ChEMBL document CHEMBL4028881, “Synthesis, Pharmacology, and Molecular Docking Studies on 6-Desoxo-N-methylmorphinans as Potent μ-Opioid Receptor Agonists” (J Med Chem, 2017).
